Laboratory results taken from ChEMBL document CHEMBL1135991 (J Med Chem, 2002).

Tests used:
Melanocortin receptor 3 [1] = target: T1, Melanocortin receptor 3 (Homo sapiens, UniProt P41968); assay: Binding affinity for human Melanocortin-3 receptor (hMC3R) expressed in HEK293 cells; format: cell-based
Melanocortin receptor 5 [2] = target: T2, Melanocortin receptor 5 (Homo sapiens, UniProt P33032); assay: Effective concentration against human melanocortin 5 receptor (hMC5R) in HEK293 cells; format: cell-based
T2 sequence (P33032 whole entry): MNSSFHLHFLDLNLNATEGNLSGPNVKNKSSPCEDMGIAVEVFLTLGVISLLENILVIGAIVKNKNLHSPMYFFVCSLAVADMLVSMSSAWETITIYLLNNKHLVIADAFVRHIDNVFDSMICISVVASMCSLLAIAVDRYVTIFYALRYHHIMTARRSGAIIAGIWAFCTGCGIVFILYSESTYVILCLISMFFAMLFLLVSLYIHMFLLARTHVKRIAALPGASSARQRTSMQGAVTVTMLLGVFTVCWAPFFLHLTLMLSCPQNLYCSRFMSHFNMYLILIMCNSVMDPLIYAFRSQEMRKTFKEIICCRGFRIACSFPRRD
Procedure, shortened: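 Transfected HEK293 cells were seeded 50 000/well 48 h ahead. They were preincubated 1 min at 37 °C in EBSS with IBMX, then given varying melanotropin concentrations for 3 min at 37 °C. The reaction was stopped with ice-cold Tris/EDTA and lysates boiled 15 min. Supernatant cAMP was measured by competitive binding kit. EC50 came from a nonlinear least-squares fit; duplicate experiments, each in triplicate.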

Melanocortin receptor 4 [3] = target: T3, Melanocortin receptor 4 (Homo sapiens, UniProt P32245); assay: Inhibition of binding to human Melanocortin-4 receptor (hMC4R)
T3 sequence (P32245 whole entry): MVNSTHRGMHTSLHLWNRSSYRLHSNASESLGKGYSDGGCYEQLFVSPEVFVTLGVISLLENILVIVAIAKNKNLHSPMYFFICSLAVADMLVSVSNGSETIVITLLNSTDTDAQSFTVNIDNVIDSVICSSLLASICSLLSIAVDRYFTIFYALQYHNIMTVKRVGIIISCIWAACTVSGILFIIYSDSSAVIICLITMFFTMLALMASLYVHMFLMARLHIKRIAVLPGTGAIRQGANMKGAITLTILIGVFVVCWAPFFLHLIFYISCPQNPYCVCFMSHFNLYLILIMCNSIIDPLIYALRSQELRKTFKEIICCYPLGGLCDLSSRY

Melanocortin receptor 3 [4] = target: T1, Melanocortin receptor 3; assay: Inhibition of human Melanocortin-3 receptor (hMC3R) expressed in HEK293 cells; format: cell-based
Melanocortin receptor 5 [5] = target: T2, Melanocortin receptor 5; assay: Stimulation of intracellular cAMP levels in HEK293 cells expressing human melanocortin 5 receptor
Melanocortin receptor 3 [6] = target: T1, Melanocortin receptor 3; assay: Stimulation of intracellular cAMP levels in HEK293 cells expressing human Melanocortin-3 receptor
Melanocortin receptor 4 [7] = target: T3, Melanocortin receptor 4; assay: Stimulation of intracellular cAMP levels in CHO cells expressing human Melanocortin-4 receptor; format: functional, cell-based
Melanocortin receptor 4 [8] = target: T3, Melanocortin receptor 4; assay: Binding affinity for human Melanocortin-4 receptor (hMC4R)
Melanocortin receptor 5 [9] = target: T2, Melanocortin receptor 5; assay: Binding affinity for human melanocortin 5 receptor (hMC5R) expressed in HEK293 cells; format: cell-based
Homo sapiens = organism: Homo sapiens; assay: Selectivity as ratio of binding affinity for human melanocortin 1 and melanocortin 3 receptors
[10] = target: Melanocortin receptor (M1 and M4) (Homo sapiens) (UniProt P32245+Q01726); assay: Selectivity as ratio of binding affinity for human melanocortin 1 and melanocortin 4 receptors; format: protein assay

T1 sequence (P41968 whole entry): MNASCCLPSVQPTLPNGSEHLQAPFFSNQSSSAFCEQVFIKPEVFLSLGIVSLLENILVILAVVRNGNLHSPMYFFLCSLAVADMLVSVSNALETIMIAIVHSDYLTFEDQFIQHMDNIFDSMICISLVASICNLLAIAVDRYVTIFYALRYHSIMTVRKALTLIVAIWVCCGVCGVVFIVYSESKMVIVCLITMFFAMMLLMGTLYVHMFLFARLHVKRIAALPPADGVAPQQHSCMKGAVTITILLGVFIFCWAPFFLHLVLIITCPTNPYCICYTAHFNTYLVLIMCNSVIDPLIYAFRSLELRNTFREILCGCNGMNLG

Ki (Melanocortin receptor 3 [1]) [nM]	EC50 (Melanocortin receptor 5 [2]) [nM]	EC50 (Melanocortin receptor 4 [3]) [nM]	EC50 (Melanocortin receptor 3 [4]) [nM]	ACT (Melanocortin receptor 5 [5]) [%]	ACT (Melanocortin receptor 3 [6]) [%]	ACT (Melanocortin receptor 4 [7]) [%]	Ki (Melanocortin receptor 4 [8]) [nM]	Compound	other results
370	> 10000	> 1000	1000	–	–	–	–	C[C@@H]1NC(=O)[C@@H](Cc2ccccc2)NC(=O)[C@H](Cc2cnc[nH]2)NC(=O)CCC(=O)NCCCC[C@@H](C(N)=O)NC(=O)[C@H](Cc2c[nH]c3ccccc23)NC1=O	–
–	–	–	–	0	53	0	–	C[C@@H]1NC(=O)[C@@H](Cc2ccccc2)NC(=O)[C@H](Cc2c[nH]cn2)NC(=O)CCC(=O)NCCCC[C@H](C(N)=O)NC(=O)[C@@H](Cc2c[nH]c3ccccc23)NC1=O	–
–	–	–	–	56	36	0	–	N=C(N)NCCC[C@@H]1NC(=O)[C@@H](Cc2ccc3ccccc3c2)NC(=O)[C@H](Cc2c[nH]cn2)NC(=O)c2ccccc2C(=O)NCCCC[C@H](C(N)=O)NC(=O)[C@@H](Cc2c[nH]c3ccccc23)NC1=O	–
–	–	–	–	100	21	60.5	–	N=C(N)NCCC[C@H]1NC(=O)[C@H](Cc2ccccc2)NC(=O)[C@H]2CCCN2C(=O)CCC(=O)NCCCC[C@@H](C(N)=O)NC(=O)[C@H](Cc2c[nH]c3ccccc23)NC1=O	–
–	–	–	–	81	0	22.8	–	N=C(N)NCCC[C@@H]1NC(=O)[C@@H](Cc2ccc3ccccc3c2)NC(=O)[C@H](Cc2c[nH]cn2)NC(=O)CCCC(=O)NCCCC[C@H](C(N)=O)NC(=O)[C@@H](Cc2c[nH]c3ccccc23)NC1=O	–
–	–	2300	–	–	–	–	190	N=C(N)NCCC[C@@H]1NC(=O)[C@@H](Cc2ccccc2)NC(=O)[C@@H]2CCCN2C(=O)CCC(=O)NCCCC[C@@H](C(N)=O)NC(=O)[C@H](Cc2c[nH]c3ccccc23)NC1=O	Ki (Melanocortin receptor 3 [1]; hek293): 390 nM; EC50 (Melanocortin receptor 5 [2]; hek293): 1300 nM; Ki (Melanocortin receptor 5 [9]; hek293): 990 nM; EC50 (Melanocortin receptor 3 [4]; hek293): 790 nM
110	> 10000	50	75	–	–	–	670	N=C(N)NCCC[C@@H]1NC(=O)[C@@H](Cc2ccccc2)NC(=O)[C@H](Cc2c[nH]cn2)NC(=O)CCCC(=O)NCCCC[C@@H](C(N)=O)NC(=O)[C@H](Cc2c[nH]c3ccccc23)NC1=O	Ki (Melanocortin receptor 5 [9]): 3100 nM
140	1100	3000	68	–	–	–	630	N=C(N)NCCC[C@H](NC(=O)[C@@H](Cc1ccccc1)NC(=O)[C@H](Cc1cnc[nH]1)NC(=O)CCC(=O)O)C(=O)N[C@@H](Cc1c[nH]c2ccccc12)C(=O)N[C@@H](CCCCN)C(N)=O	Ki (Melanocortin receptor 5 [9]): 880 nM
–	–	–	–	0	76	98	–	N=C(N)NCCC[C@@H]1NC(=O)[C@@H](Cc2ccccc2)NC(=O)[C@H](Cc2c[nH]cn2)NC(=O)c2ccccc2C(=O)NCCCC[C@H](C(N)=O)NC(=O)[C@@H](Cc2c[nH]c3ccccc23)NC1=O	–
5.9	1.01	1200	> 10000	–	–	–	220	N=C(N)NCCC[C@@H]1NC(=O)[C@@H](Cc2ccc3ccccc3c2)NC(=O)[C@H](Cc2cnc[nH]2)NC(=O)CCCC(=O)NCCCC[C@@H](C(N)=O)NC(=O)[C@H](Cc2c[nH]c3ccccc23)NC1=O	Ki (Melanocortin receptor 5 [9]): 26 nM
–	–	> 10000	–	–	–	–	–	C[C@H]1NC(=O)[C@H](Cc2c[nH]cn2)NC(=O)CCC(=O)NCCCC[C@@H](C(N)=O)NC(=O)[C@H](Cc2c[nH]c3ccccc23)NC(=O)[C@H](CCCN=C(N)N)NC1=O	EC50 (Melanocortin receptor 5 [2]; hek293): > 10000 nM; EC50 (Melanocortin receptor 3 [4]; hek293): > 10000 nM
–	–	–	–	100	88	35	–	N=C(N)NCCC[C@@H]1NC(=O)[C@@H](Cc2ccc3ccccc3c2)NC(=O)[C@H](Cc2c[nH]cn2)NC(=O)CCC(=O)NCCCC[C@H](C(N)=O)NC(=O)[C@@H](Cc2c[nH]c3ccccc23)NC1=O	–
–	–	–	–	67	95	100	–	N=C(N)NCCC[C@@H]1NC(=O)[C@@H](Cc2ccccc2)NC(=O)[C@H](Cc2c[nH]cn2)NC(=O)CCC(=O)NCCCC[C@H](C(N)=O)NC(=O)[C@@H](Cc2c[nH]c3ccccc23)NC1=O	Selectivity ratio (Homo sapiens): 52.5; Selectivity ratio [10]: 700
–	–	–	–	100	100	26.5	–	NCCCC[C@H](NC(=O)[C@H](Cc1c[nH]c2ccccc12)NC(=O)[C@H](CCCN=C(N)N)NC(=O)[C@@H](Cc1ccccc1)NC(=O)[C@H](Cc1c[nH]cn1)NC(=O)CCC(=O)O)C(N)=O	–
–	–	–	–	0	19	35	–	C[C@@H]1NC(=O)CCC(=O)NCCCC[C@H](C(N)=O)NC(=O)[C@@H](Cc2c[nH]c3ccccc23)NC(=O)[C@H](CCCN=C(N)N)NC(=O)[C@@H](Cc2ccccc2)NC1=O	–
–	–	–	–	0	100	100	–	N=C(N)NCCC[C@@H]1NC(=O)[C@@H](Cc2ccccc2)NC(=O)[C@H](Cc2c[nH]cn2)NC(=O)CCCC(=O)NCCCC[C@H](C(N)=O)NC(=O)[C@@H](Cc2c[nH]c3ccccc23)NC1=O	–
280	> 5000	70	13	–	–	–	58	N=C(N)NCCC[C@@H]1NC(=O)[C@@H](Cc2ccccc2)NC(=O)[C@H](Cc2cnc[nH]2)NC(=O)c2ccccc2C(=O)NCCCC[C@@H](C(N)=O)NC(=O)[C@H](Cc2c[nH]c3ccccc23)NC1=O	–
1400	> 10000	22	42	–	–	–	1700	C[C@@H]1NC(=O)CCC(=O)NCCCC[C@@H](C(N)=O)NC(=O)[C@H](Cc2c[nH]c3ccccc23)NC(=O)[C@H](CCCN=C(N)N)NC(=O)[C@@H](Cc2ccccc2)NC1=O	–
77	560	1.6	70	–	–	–	5.7	N=C(N)NCCC[C@@H]1NC(=O)[C@@H](Cc2ccccc2)NC(=O)[C@H](Cc2c[nH]cn2)NC(=O)CCC(=O)NCCCC[C@@H](C(N)=O)NC(=O)[C@H](Cc2c[nH]c3ccccc23)NC1=O	Ki (Melanocortin receptor 5 [9]): 660 nM
7.8	640	> 10000	18	–	–	–	57	N=C(N)NCCC[C@@H]1NC(=O)[C@@H](Cc2ccc3ccccc3c2)NC(=O)[C@H](Cc2cnc[nH]2)NC(=O)c2ccccc2C(=O)NCCCC[C@@H](C(N)=O)NC(=O)[C@H](Cc2c[nH]c3ccccc23)NC1=O	Ki (Melanocortin receptor 5 [9]): 5700 nM
12.1	150	260	70	–	–	–	87	N=C(N)NCCC[C@@H]1NC(=O)[C@@H](Cc2ccc3ccccc3c2)NC(=O)[C@H](Cc2c[nH]cn2)NC(=O)CCC(=O)NCCCC[C@@H](C(N)=O)NC(=O)[C@H](Cc2c[nH]c3ccccc23)NC1=O	Ki (Melanocortin receptor 5 [9]): 140 nM
–	–	–	–	0	0	0	–	C[C@H]1NC(=O)[C@H](Cc2c[nH]cn2)NC(=O)CCC(=O)NCCCC[C@H](C(N)=O)NC(=O)[C@@H](Cc2c[nH]c3ccccc23)NC(=O)[C@H](CCCN=C(N)N)NC1=O	–
